For data set [1], the target named is T1, Menin (Homo sapiens, UniProt O00255).
T1 sequence (O00255 whole entry): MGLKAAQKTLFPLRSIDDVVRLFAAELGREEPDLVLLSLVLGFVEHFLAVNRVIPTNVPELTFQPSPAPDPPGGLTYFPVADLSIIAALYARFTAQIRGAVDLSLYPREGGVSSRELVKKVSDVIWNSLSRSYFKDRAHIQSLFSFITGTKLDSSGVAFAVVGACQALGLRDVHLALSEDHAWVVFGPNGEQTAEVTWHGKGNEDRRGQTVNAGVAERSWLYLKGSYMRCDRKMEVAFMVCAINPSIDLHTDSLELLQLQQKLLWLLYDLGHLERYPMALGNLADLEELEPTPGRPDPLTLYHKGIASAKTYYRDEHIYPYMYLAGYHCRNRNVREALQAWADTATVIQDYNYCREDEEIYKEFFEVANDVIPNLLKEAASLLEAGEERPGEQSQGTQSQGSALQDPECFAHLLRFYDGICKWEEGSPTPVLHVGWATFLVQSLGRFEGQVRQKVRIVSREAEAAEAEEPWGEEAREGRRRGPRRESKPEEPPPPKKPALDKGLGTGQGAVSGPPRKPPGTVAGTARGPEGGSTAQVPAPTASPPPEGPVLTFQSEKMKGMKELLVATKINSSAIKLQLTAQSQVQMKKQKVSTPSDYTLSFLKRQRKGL
Put plainly: Inhibition of fluorescent labeled tracer binding to Menin (unknown origin) after 1 hr by fluorescence polarization competitive binding assay. Put shortly:
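Competitive FP assay: 4 nM menin and 2 nM fluorescein-labeled tracer (final concentrations) in PBS with 100 μg/mL bovine γ-globulin and 0.01% Triton X-100. Compounds added from DMSO at varying concentrations and incubated 1 h at room temperature. IC50 obtained by nonlinear sigmoidal fitting of the FP decrease against total compound concentration.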
In general terms: In fluorescence polarisation assays a small probe gives low polarisation when free and higher when bound to something large.

In data set [2] the test system is MV4-11. Put plainly: Growth inhibition of human MV4-11 cells after 7 days by WST-8 assay. In kind it is functional, cell-based. As to conditions: MV4-11, 168 h. Put shortly:
(§1)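 Cells cultured in IMDM or RPMI 1640 with 10% FBS at 37 °C, 5% CO2. Growth read by WST-8 at 450 nm after at least 1 h with reagent. Signals normalized to untreated cells and IC50 fitted by nonlinear regression; mean and SD from three independent experiments.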
On the technique in general: Formazan colour is commonly taken as a measure of viable cells.

Data set [3] relates to MOLM-13. Kind of data set: Growth inhibition of human MOLM13 cells after 7 days by WST-8 assay. In kind it is functional, cell-based. As to conditions: MOLM-13, 168 h. In a few lines:
as §1

Data set [4] relates to HL-60. Kind of data set: Growth inhibition of human HL60 cells after 7 days by WST-8 assay. In kind it is functional, cell-based. As to conditions: HL-60, 168 h. Put shortly: as §1
Data set [5] concerns the target T2, Menin (Homo sapiens) (UniProt O00255).
T2 sequence (whole entry): T1 sequence (O00255 whole entry)
Put plainly: Covalent binding affinity to human menin assessed as protein-compound complex formation at protein to compound ratio of 1:1.2 after 1 hr by LC-MS analysis relative to control. In a few lines:
(§2)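 Diluted to 1 mg/mL, then run on reverse-phase C4 LC with a 5–100% MeCN/0.2% formic acid gradient and Q-TOF MS. Intact masses obtained by maximum-entropy deconvolution.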

The target in data set [6] is T2, Menin (Homo sapiens). Put plainly: Covalent binding affinity to human menin assessed as protein-compound complex formation at protein to compound ratio of 1:1.2 measured after overnight incubation by LC-MS analysis relative to control. Put shortly:
as §2

Data set [7] has as its system Mus musculus. Put plainly: Downregulation of Hoxa9 expression in tumors of CB-17 SCID mouse xenografted with human MV4-11 cells at 10 mg/kg, iv administered as single dose and measured after 24 hrs by RT-qPCR analysis. In kind it is functional, organism-based. In a few lines: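 MV4;11 subcutaneous xenografts in female C.B-17 SCID mice; single IV dose of 10 mg/kg or vehicle. Tumors collected 24 h post-dose, 3 mice per group, snap-frozen and powdered. Total RNA converted to cDNA; HOXA9, MEIS1 and GAPDH measured by TaqMan real-time PCR; relative expression by comparative Ct.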
In general terms: In xenograft studies the graft and the host belong to different species.

Data set [8] deals with Mus musculus. Put plainly: Downregulation of MEIS1 expression in tumors of CB-17 SCID mouse xenografted with human MV4-11 cells at 10 mg/kg, iv administered as single dose and measured after 24 hrs by RT-qPCR analysis relative to control. In kind it is functional. In a few lines: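 Female C.B-17 SCID mice bearing subcutaneous MV4;11 flank xenografts were given a single IV dose (vehicle control). Tumors were harvested at 24 h, 3 mice per time point, snap-frozen in liquid N2 and ground. Total RNA was reverse-transcribed, and HOXA9, MEIS1 and GAPDH were measured by TaqMan real-time PCR. Relative expression was calculated by the comparative Ct method.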

Data set [9] is described as follows: Toxicity in SCID mouse assessed as drug tolerability at 10 mg/kg, iv administered every other day for 1 week. In kind it is organism-based. As to conditions: in vivo, 168 h.
Data set [10] can be described thus: Toxicity in SCID mouse assessed as drug tolerability at 25 mg/kg, iv administered every other day for 1 week. The format is organism-based. As to conditions: in vivo, 168 h.
Data set [11] has as its system Mus musculus. Kind of data set: In vivo inhibition of Menin-MLL protein-protein interaction in CB-17 SCID mouse xenografted with human MV4-11 cells assessed as reduction in MEIS1 expression in tumor at 25 mg/kg, iv measured after 6 to 24 hrs by RT-qPCR analysis. In kind it is functional, organism-based. In a few lines:
(§3)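 MV4;11 flank xenografts in female C.B-17 SCID mice given a single 25 mg/kg IV dose or vehicle. Tumors harvested at 6, 24 and 48 h, 3 mice per time point, and frozen in liquid N2. RNA extracted; HOXA9 and MEIS1, with GAPDH, quantified by TaqMan qRT-PCR using the comparative Ct method.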

The subject of data set [12] is Mus musculus. Kind of data set: In vivo inhibition of Menin-MLL protein-protein interaction in CB-17 SCID mouse xenografted with human MV4-11 cells assessed as reduction in HOXA9 expression in tumor at 25 mg/kg, iv measured after 6 to 24 hrs by RT-qPCR analysis. In kind it is functional, organism-based. In a few lines: as §3
The subject of data set [13] is MV4-11. Put plainly: Antitumor activity against human MV4-11 cells xenografted in CB-17 SCID mouse assessed as effect on tumor growth at 10 mg/kg, iv administered every other day for 1 week (11 doses). In kind it is functional, organism-based. In a few lines:
(§4)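 Female C.B-17 SCID mice inoculated s.c. in the flank with 5 × 10^6 MV4;11 cells in 0.1 mL 1:1 PBS/Matrigel (final Matrigel 5 mg/mL). Dosed IV every other day, 3 times per week, 11 doses in total; vehicle-only control group. Tumor volume by calipers as (A × B²)/2, and body weight, measured 2–3 times weekly during treatment and at least weekly afterward. Toxicity signs monitored.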

In data set [14] the test system is MV4-11. Put plainly: Antitumor activity against human MV4-11 cells xenografted in CB-17 SCID mouse assessed as tumor growth inhibition at 25 mg/kg, iv administered every other day for 1 week (11 doses) and measured on day 35 post treatment relative to control. As to conditions: MV4-11, iv, read-out: TGI. In kind it is functional.
Data set [15] concerns MV4-11. Kind of data set: Antitumor activity against human MV4-11 cells xenografted in CB-17 SCID mouse assessed as tumor volume at 25 mg/kg, iv administered every other day for 1 week (11 doses) and measured on day 35 post treatment (reference value: 92 mm3). In kind it is functional.
Data set [16] can be described thus: Toxicity in CB-17 SCID mouse xenografted with human MV4-11 cells assessed as effect on body weight at 10 to 25 mg/kg, iv administered every other day for 1 week (11 doses). In kind it is organism-based. As to conditions: in vivo, 168 h. Put shortly: as §4
Data set [17] in a line: Toxicity in CB-17 SCID mouse xenografted with human MV4-11 cells assessed as effect on clinical signs at 10 to 25 mg/kg, iv administered every other day for 1 week (11 doses). As to conditions: in vivo, 168 h. The format is organism-based. In a few lines:
as §4

Structures are written as SMILES. Active and inactive are the calls of the source. The rule behind the calls is not given here.

The term IC50 denotes the concentration needed to halve the response being measured.

On to `COC(=O)N[C@H]1CCC[C@@H]1[C@](CN1CCC1)(c1cccc(F)c1)C1CCN(CC2CN(c3ccc(S(=O)(=O)C4CN(C(=O)/C=C/CN5CCCCC5)C4)cc3)C2)CC1`, for which the IC50 came out at 2.6 nM in data set [1], 1 nM in data set [2], 4 nM in [3] and 2800 nM in [4]. In addition, the Activity in data set [5] is 75%; in [6] it was 100%; in data set [9] it was “Non-Toxic”; in data set [10], “Non-Toxic”; in data set [15] it was 59 mm3; in data set [16] it was “Non-Toxic”. Also, in data set [17], the Activity entry is listed as “Non-Toxic”. In data set [7], the result was Active. For the same compound, the “fold change (FC)” value in [8] is on record as greater than 2. For the same compound, the inhibition result in [11] and in data set [12] was “Active” in each case. For the same compound, the result in [13] was inactive. In data set [14], the inhibition in vivo at 25 mg/kg amounted to 97%.
